The subject of data set [1] is Rattus norvegicus. As to the kind of experiment: Ratio of compound AUC to verapamil AUC in Sprague-Dawley rat treated with 10 mg/kg, po of verapamil. It counts as ADME, organism-based. On the set-up: dose 10 mg/kg, route oral. Conditions: in vivo.
Data set [2] has as its system Rattus norvegicus. Nature of the data set: Ratio of compound AUC to verapamil AUC in streptozotocin-induced diabetes mellitus model of Sprague-Dawley rat treated with 10 mg/kg, po of verapamil. It counts as ADME, organism-based. On the set-up: dose 10 mg/kg, route oral. Conditions: in vivo.
In data set [3] the test system is Intestine. Nature of the data set: Decrease of CYP3A2 level in streptozotocin-induced diabetes mellitus model of Sprague-Dawley rat intestine by Western blot analysis. It counts as ADME. The procedure, abridged: (§1)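 Rats from the STZ 65 mg/kg i.p. protocol versus citrate-treated age-matched controls, day 35. Hepatic microsomes or duodenal and jejunal homogenates (20 µg protein) run on 10% SDS-PAGE and probed with mouse anti-rat CYP3A1 monoclonal and rabbit anti-rat CYP3A2 polyclonal antibodies; band densitometry expressed relative to controls; mean ± S.D., four rats.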

Data set [4] is described as follows: Tmax in Sprague-Dawley rat at 10 mg/kg, po. In kind it is ADME, organism-based. On the set-up: dose 10 mg/kg, route oral. The conditions noted are these: in vivo.
A short description of data set [5]: AUC (0 to 90 mins) in streptozotocin-induced diabetes mellitus model of Sprague-Dawley rat portal vein plasma at 10 mg/kg, po. In kind it is ADME, organism-based. Also on record: time < 1.5 hr, dose 10 mg/kg, route oral.
Data set [6] is described as follows: AUC (0 to 90 mins) in Sprague-Dawley rat portal vein plasma at 10 mg/kg, po. In kind it is ADME, organism-based. Also on record: time < 1.5 hr, dose 10 mg/kg, route oral.
Data set [7] is described as follows: Cmax in streptozotocin-induced diabetes mellitus model of Sprague-Dawley rat portal vein plasma at 10 mg/kg, po. On the set-up: dose 10 mg/kg, route oral. It counts as ADME, organism-based.
A short description of data set [8]: Cmax in Sprague-Dawley rat portal vein plasma at 10 mg/kg, po. It counts as ADME, organism-based. Also on record: dose 10 mg/kg, route oral.
The nature of data set [9]: Tmax in Sprague-Dawley rat portal vein plasma at 10 mg/kg, po. In kind it is ADME, organism-based. On the set-up: dose 10 mg/kg, route oral.
In data set [10] the test system is Liver. As to the kind of experiment: Increase of CYP3A2 level in streptozotocin-induced diabetes mellitus model of Sprague-Dawley rat liver by Western blot analysis relative to wild type rat. In kind it is ADME, tissue-based. The method, boiled down:
as §1

The nature of data set [11]: Tmax in streptozotocin-induced diabetes mellitus model of Sprague-Dawley rat portal vein plasma at 10 mg/kg, po. On the set-up: dose 10 mg/kg, route oral. It counts as ADME, organism-based.
Data set [12] relates to Intestine. Nature of the data set: Decrease of CYP3A1 level in streptozotocin-induced diabetes mellitus model of Sprague-Dawley rat intestine by Western blot analysis. It counts as ADME. The procedure, abridged:
as §1

Data set [13] can be described thus: Tmax in streptozotocin-induced diabetes mellitus model of Sprague-Dawley rat at 10 mg/kg, po. In kind it is ADME, organism-based. On the set-up: dose 10 mg/kg, route oral. Conditions: in vivo.
Data set [14] relates to Liver. Nature of the data set: Increase of CYP3A1 level in streptozotocin-induced diabetes mellitus model of Sprague-Dawley rat liver by Western blot analysis relative to wild type rat. In kind it is ADME, tissue-based. The procedure, abridged:
as §1

One may read the Tmax as the time at which the peak concentration occurs. As a reminder, the AUC(0-t) is the area under the concentration-time curve up to a stated or last time point. The Cmax is the highest concentration seen after dosing.

The structures appear in SMILES notation.

For `COc1ccc(CCNCCCC(C#N)(c2ccc(OC)c(OC)c2)C(C)C)cc1OC.Cl` (centres undefined), the “Ratio AUC” value with Rattus norvegicus [1] came out at 0.69; in the data set with Rattus norvegicus [2] it was 0.43.

Consider `COc1ccc(CCN(C)CCCC(C#N)(c2ccc(OC)c(OC)c2)C(C)C)cc1OC` (centres undefined), for which the Activity entry was “Toxic” in the data set with Intestine [3], 151% in the data set on Liver [10], “Toxic” in the data set with Intestine [12] and 50% in the data set on Liver [14]. For the same compound, the Tmax in [4] was 34 min; in data set [9], 37.5 min; in [11], 30 min; in data set [13], 21.7 min. Also, the AUC(0-t) at 1.5 h in [5] was 7030 ng·h/mL; in [6], 1460 ng·h/mL. Besides, the Cmax in [7] turned out to be 5830 ng/mL; in data set [8], 1440 ng/mL.

The record behind these values is ChEMBL document CHEMBL3526072 (Drug Metab Dispos, 2011).
